Assay results as given in ChEMBL document CHEMBL1135796, “Inhibition of nNOS activity in rat brain by synthetic kynurenines: structure-activity dependence” (J Med Chem, 2002).

Assays:
[1] = Compound tested for solubility measured in 3% ethanol:water or in 3% methanol:water; NS is not soluble; assay type: ADME; conditions: buffer
[2] = molecular target: Nitric oxide synthase 1 (Rattus norvegicus) (UniProt P29476); experiment: Neuronal subtype of Neuronal nitric oxide synthase (nNOS) activity tested on Rat Striatal neurones at the concentration of 10e-3 (M)
Nitric oxide synthase 1 (Rattus norvegicus), sequence (P29476 whole entry): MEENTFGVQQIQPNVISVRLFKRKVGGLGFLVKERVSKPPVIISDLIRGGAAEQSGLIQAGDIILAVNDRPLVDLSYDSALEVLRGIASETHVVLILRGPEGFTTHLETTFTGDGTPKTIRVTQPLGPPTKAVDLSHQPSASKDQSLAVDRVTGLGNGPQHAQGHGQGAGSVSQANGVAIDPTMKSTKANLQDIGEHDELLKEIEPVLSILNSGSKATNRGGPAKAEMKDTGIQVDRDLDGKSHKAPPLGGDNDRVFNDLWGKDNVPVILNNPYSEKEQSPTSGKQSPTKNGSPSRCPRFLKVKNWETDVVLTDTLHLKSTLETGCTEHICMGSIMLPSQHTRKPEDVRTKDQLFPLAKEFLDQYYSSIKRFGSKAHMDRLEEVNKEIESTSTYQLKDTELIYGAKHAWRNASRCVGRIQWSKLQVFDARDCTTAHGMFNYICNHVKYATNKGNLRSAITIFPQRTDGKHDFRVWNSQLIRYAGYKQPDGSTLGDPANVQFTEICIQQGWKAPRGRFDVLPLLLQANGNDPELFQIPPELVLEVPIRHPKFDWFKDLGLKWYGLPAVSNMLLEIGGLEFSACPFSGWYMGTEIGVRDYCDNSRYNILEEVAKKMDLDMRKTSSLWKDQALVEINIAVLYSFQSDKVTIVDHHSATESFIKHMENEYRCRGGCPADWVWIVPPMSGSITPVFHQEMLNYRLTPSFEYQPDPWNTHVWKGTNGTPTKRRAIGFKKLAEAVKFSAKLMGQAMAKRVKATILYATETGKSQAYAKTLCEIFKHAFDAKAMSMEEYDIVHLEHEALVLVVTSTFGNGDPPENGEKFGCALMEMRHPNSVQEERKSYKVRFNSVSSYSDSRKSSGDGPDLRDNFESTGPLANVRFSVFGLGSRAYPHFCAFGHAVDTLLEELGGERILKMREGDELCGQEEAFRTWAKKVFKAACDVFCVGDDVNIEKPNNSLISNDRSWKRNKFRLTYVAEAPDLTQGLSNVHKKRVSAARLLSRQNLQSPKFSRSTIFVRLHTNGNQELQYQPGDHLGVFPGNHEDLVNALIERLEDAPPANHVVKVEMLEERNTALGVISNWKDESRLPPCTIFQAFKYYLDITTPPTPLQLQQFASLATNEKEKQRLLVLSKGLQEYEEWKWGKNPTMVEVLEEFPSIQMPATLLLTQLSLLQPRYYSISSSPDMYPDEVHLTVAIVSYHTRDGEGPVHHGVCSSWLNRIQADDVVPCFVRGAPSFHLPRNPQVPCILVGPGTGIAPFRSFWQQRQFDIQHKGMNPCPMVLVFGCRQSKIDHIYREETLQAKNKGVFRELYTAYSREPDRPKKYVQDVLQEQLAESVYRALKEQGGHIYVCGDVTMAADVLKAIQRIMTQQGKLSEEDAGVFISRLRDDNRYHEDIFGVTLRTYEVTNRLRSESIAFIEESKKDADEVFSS
Summary of the method: (§1)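 Rat striatal crude homogenate (supernatant after 1000g, 5 min) as nNOS source. L-[3H]-arginine to L-[3H]-citrulline conversion: 10 µM L-arginine plus 50 nM tracer, H4biopterin, FAD, 0.1 mM CaCl2, pH 7.6. Compounds added over 10 pM–1 mM. Started with NADPH (0.75 mM final), 30 min at 37 °C. Blank omits NADPH. Activity expressed as % of untreated samples. Three experiments in triplicate, four striata each.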

[3] = molecular target: Nitric oxide synthase 1 (Rattus norvegicus) (UniProt P29476); experiment: Neuronal subtype of Neuronal nitric oxide synthase (nNOS) activity tested on Rat Striatal neurones at the concentration of 10e-5 (M); summary of the method: as §1
[4] = molecular target: Nitric oxide synthase 1 (Rattus norvegicus) (UniProt P29476); experiment: Neuronal subtype of Neuronal nitric oxide synthase (nNOS) activity tested on Rat Striatal neurones at the concentration of 10e-11 (M); summary of the method: as §1
[5] = molecular target: Nitric oxide synthase 1 (Rattus norvegicus) (UniProt P29476); experiment: Neuronal subtype of Neuronal nitric oxide synthase (nNOS) activity tested on Rat Striatal neurones at the concentration of 10e-9 (M); summary of the method: as §1
[6] = molecular target: Nitric oxide synthase 1 (Rattus norvegicus) (UniProt P29476); experiment: Neuronal subtype of Neuronal nitric oxide synthase (nNOS) activity tested on Rat Striatal neurones at the concentration of 10e-7 (M); summary of the method: as §1
[7] = molecular target: Nitric oxide synthase 1 (Rattus norvegicus) (UniProt P29476); experiment: Neuronal subtype of Neuronal nitric oxide synthase (nNOS) activity tested on Rat Striatal neurones at the concentration of 0(M); summary of the method: as §1
[8] = molecular target: Nitric oxide synthase 1 (Rattus norvegicus, UniProt P29476); experiment: 50% inhibitory concentration against Neuronal nitric oxide synthase (nNOS) activity; summary of the method: as §1
Nitric oxide synthase 1, sequence (P29476 whole entry): as above

Structure (SMILES)	NS [1]	nNOS activity [2] [%]	nNOS activity [3] [%]	nNOS activity [4] [%]	nNOS activity [5] [%]	nNOS activity [6] [%]	nNOS activity [7] [%]	also measured
CCCC(=O)NC(CC(=O)c1cc(OC)ccc1N)C(=O)O (stereo not given)		55	67.4	85.8	82.1	77.3	100	IC50 [8]: > 1000 µM
COc1ccc(N)c(C(=O)CC(NC(C)=O)C(=O)O)c1 (stereo not given) [KYNURENIN]		31.5	64	78.6	73.4	65.8	100	IC50 [8]: 41 µM
CCCC(=O)NC(CC(=O)c1cccc(OC)c1)C(=O)O (stereo not given)		105	99.7	99.9	101	101	100	
COc1cccc(C(=O)CC(NC(C)=O)C(=O)O)c1 (stereo not given)		95.7	103	92.7	100	87.2	100	
CCCC(=O)NC(C(=O)OCC)(C(=O)OCC)C(C)C(=O)c1ccccc1 (stereo not given)	Insoluble							
COc1ccc(N(C)C)c(C(=O)CC(NC(C)=O)C(=O)O)c1 (stereo not given)		99	101	100	99.9	99.6	100	
CCOC(=O)C(CC(=O)c1cccc([N+](=O)[O-])c1)(NC(=O)CC)C(=O)OCC	Insoluble							

More lines, main results first:

NS [1]	nNOS activity [2] [%]	nNOS activity [3] [%]	nNOS activity [4] [%]	nNOS activity [5] [%]	nNOS activity [6] [%]	nNOS activity [7] [%]	Structure (SMILES)	also measured
Insoluble							CCCC(=O)NC(CC(=O)c1cc(OC)ccc1N)(C(=O)OCC)C(=O)OCC	
Insoluble							CCCC(=O)NC(CCC(=O)c1ccccc1)(C(=O)OCC)C(=O)OCC	
Insoluble							CCOC(=O)C(CC(=O)c1cccc(OC)c1)(NC(=O)C1CC1)C(=O)OCC	
Insoluble							CCOC(=O)C(CC(=O)c1cccc([N+](=O)[O-])c1)(NC(C)=O)C(=O)OCC	
Insoluble							C/C=C/C(=O)NC(CC(=O)c1cccc(OC)c1)(C(=O)OCC)C(=O)OCC	
Insoluble							CCOC(=O)C(CC(=O)c1cc(OC)ccc1NCc1ccccc1)(NC(C)=O)C(=O)OCC	
	100	98.2	101	101	100	100	COc1ccc(NCc2ccccc2)c(C(=O)CC(NC(C)=O)C(=O)O)c1 (stereo not given)	
Insoluble							CCOC(=O)C(CC(=O)c1cccc(OC)c1)(NC(=O)C1CCCCC1)C(=O)OCC	
Insoluble							CCOC(=O)C(CC(=O)c1cccc(OC)c1)(NC(=O)c1ccccc1)C(=O)OCC	
Insoluble							CCCC(=O)NC(CC(=O)c1cccc(OC)c1)(C(=O)OCC)C(=O)OCC	
Insoluble							CCOC(=O)C(CC(=O)c1cc(OC)ccc1N(C)C)(NC(C)=O)C(=O)OCC	
